Candida biofilm = kills Candida albicans biofilms; AID 834; C. albicans biofilm + clotrimazole, Alamar Blue; inhibition, % at 6 µM; 85,000 tested, 0.14% active;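 active = inhibition above 20%; inactive = inhibition below 20%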;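 note: preformed 24 hr biofilms exposed to compound for 48 hr; 0% = biofilm without compound and 100% = blank killed by clotrimazole plus chlorhexidine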
HCT116 bCat-KO = beta-catenin-lacking colon tumor cell growth suppression | viability, % at 10 µM | 140,000 tested, 1.5% active | HCT116 beta-catenin knockout viability, CellTiter-Glo, 60 h; hits give low values | AID 818;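 active = viability at or under a set limit, the compound median less 4 SD, cut at about 6% in these data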;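 note: 0% = Hyamine 1622 control at 20 µM and 100% = untreated cell control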
H69AR inhibit = blocks growth of human H69AR lung tumor cells; H69AR lung tumor viability, ATP luminescence, 72 h; hits give low values; viability, % at 10 µM; 85,000 tested, 6% active;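 active = viability at or below 40%; inactive = viability above 40%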;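 note: multidrug resistant small cell line overexpressing MRP-1 efflux transporter; 100% = mean luminescence of untreated control wells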
HCT116 PTEN-null = suppresses growth of cells with PTEN deletion; HCT116 PTEN-null viability, CellTiter-Glo, 60 h; hits give low values; viability, % at 10 µM; 140,000 tested, 1.2% active; AID 827;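 active = viability at or below a set limit, 4 SD under the median of all tested compounds, cut at about 3.7% in these data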;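 note: PTEN knockout HCT116 line with beta catenin targeted HCT116 as companion control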
HUVEC prolif 384 = inhibitors of human endothelial cell proliferation; viability, % at 10 µM (by protocol); HUVEC proliferation, CellTiter-Glo luminescence, 72 h; hits give low values; 86,000 tested, 1.1% active;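 active = viability at or below 30%; inactive = viability above 30%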;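 note: 100% = median luminescence of DMSO-only cell control wells on each plate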
Lung fibro prol = blocks proliferation of human lung fibroblasts; LL 47 human lung fibroblast viability, ATP luminescence; hits give low values; viability, % at 10 µM; 85,000 tested, 1.1% active;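 active = viability at or below 50% in the single dose screen; inactive = viability above 50%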;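 note: compound exposure lasted 72 h before the ATP readout; 100% = median luminescence of untreated cell-only wells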
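Test system: LL 47 human lung fibroblasts; Quantity: 1,150 cells/well; Buffer or medium: IMEM plus 15% FBS; Dosing: tenfold compound dosing solution, DMSO at 0.1%; Timing: overnight cell rest, 72 h compound treatment at 37 °C; Detection: ATP-based CellTiter-Glo luminescent readout; Read-out basis: viability percentage against median untreated-cell control; Controls: cell-only wells, no compound.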
The depositor's hits bear a star; . = no result given; ! = not active in a repeat. This is one part of a sample in which hits are shown more often than they occur.

SMILES | Candida biofilm | HCT116 bCat-KO | H69AR inhibit | HCT116 PTEN-null | HUVEC prolif 384 | Lung fibro prol
Fc1ccc2c(c1)C(c1ccncc1)=NNC(c1ccccc1)=N2 | . | 88 | . | 96 | . | .
COc1ccc(Cc2nnc3n2N=C(c2cc4ccccc4o2)CS3)cc1OC | 9 | . | 35* | . | 82 | 94
O=C1N(c2cccc(Cl)c2)C(c2ccc(Cl)cc2)N2CCCN12 (stereo not given) | . | 66 | . | 62 | . | .
Cc1nc(N2CCCC2)c2nnn(Cc3ccccc3Cl)c2n1 | 6 | 92 | 89 | 92 | 105 | 100
CC(C)(C)c1ccc(OCC(=O)N/N=C/c2ccc(N3CCOCC3)cc2)cc1 | . | 86 | . | 71 | . | .
CCOC(=O)c1c(NC(=S)NC(=O)c2ccc(Cn3cc(Cl)cn3)o2)sc2c1CCC(C)C2 (stereo not given) | . | 1.9* | . | 1.5* | . | .
CCN(CC)S(=O)(=O)c1ccc(N2CCN(S(=O)(=O)c3ccccc3C#N)CC2)nc1 | 4 | 75 | 38* | 79 | 92 | 92
CC(C)c1ccc(C(=O)CSc2n[nH]c(-c3ccncc3)n2)cc1 | 1 | 89 | 31* | 88 | 98 | 101
CC(C)OC(=O)c1c(N)n(CCCN2CCOCC2)c2nc3ccccc3nc12 | 4 | 91 | 60 | 94 | 95 | 104
O=C(COC(=O)c1ccncc1)Nc1cc(Cl)c(Cl)cc1Cl | 0 | 100 | 91 | 98 | 104 | 101
COc1ccc(OC)c(N2C(=O)CC(Cc3ccc(C)cc3)C2=O)c1 (stereo not given) | . | 91 | . | 98 | . | .
COc1ccc(Nc2ncc3c(n2)CC(c2ccccc2)CC3=O)cc1 (stereo not given) | -4 | 75 | 61 | 88 | 109 | 102
Cc1nn(Cc2c(Cl)cccc2Cl)c(C)c1NC(=O)c1cn(-c2ccccc2)nc1-c1ccccc1 | . | 0.6* | . | 0.5* | . | .
Cn1c(C(=O)NC2CCCCCC2)cc2c(=O)n(C)c3ccccc3c21 | 0 | 61 | 12* | 54 | 60 | 93
C=CCn1c(SCC(=O)NC2CCCc3ccccc32)nnc1-c1ccncc1 (stereo not given) | . | 89 | . | 91 | . | .
Cc1ccc2[nH]c(=O)c(CN(CCN3CCOCC3)C(=O)Nc3ccc(F)cc3)cc2c1 | 9 | 65 | 39* | 62 | 90 | 96
O=C(CSc1nnc(-c2ccc(O)cc2)n1Cc1ccccc1)NNC(=O)c1ccc(Br)cc1 | . | 98 | . | 106 | . | .
Cc1ccc(S(=O)(=O)N2CCN(C(C(=O)Nc3ccc(F)cc3)c3ccccc3)CC2)cc1 (stereo not given) | . | 89 | . | 76 | . | .
CC(Oc1ccc(Cl)cc1Cl)C(=O)Nc1ccncc1 (stereo not given) | 3 | 61 | 34* | 49 | 81 | 83
Cc1nn(C)c(C)c1CNC(=O)c1cc2n(n1)C(C(F)(F)F)CC(c1cccs1)N2 (stereo not given) | 0 | 84 | 93 | 96 | 101 | 99
Cn1cc([N+](=O)[O-])c(C(=O)Nc2cc(Oc3cccnc3)cc([N+](=O)[O-])c2)n1 | . | 1.6* | . | 0.3* | . | .
O=C1C(Cl)=C(N2CCN(Cc3ccccc3)CC2)C(=O)N1c1ccccc1 | 10 | 106 | 39* | 99 | 93 | 98
O=C(CSc1ncnc2sc3c(c12)CCCC3)c1ccco1 | 4 | 96 | 91 | 99 | 92 | 102
CCOc1cc(/C=N/O)cc(Br)c1OCC | 7 | 96 | 67 | 90 | 78 | 97
CCOC(=O)c1c(NC(=O)c2cc3n(n2)C(C(F)(F)F)CC(c2cccs2)N3)sc(C)c1C (stereo not given) | . | 1.5* | . | 1.0* | . | .
SMILES | Candida biofilm | HCT116 bCat-KO | H69AR inhibit | HCT116 PTEN-null | HUVEC prolif 384 | Lung fibro prol
COc1ccc(/C=C2\CCCC3C2=NN(C(=O)c2ccco2)C3c2ccc(OC)c(OC)c2)cc1OC (stereo not given) | . | 5.6* | . | 2.5* | . | .
CC(=O)/C=C1/SC(CC(=O)O)C(=O)N1c1ccccc1 (stereo not given) | 9 | 97 | 82 | 98 | 95 | 113
COC(=O)c1[nH]c2cc(OC)ccc2c1NC(=O)CN1CCN(c2cccc(C)c2)C(C)C1 (stereo not given) | 8 | 51 | 15* | 34 | 53 | 98
Cc1cc(N2CCN(C)CC2)nc2ccc(NC(=O)c3ccc(Br)o3)cc12 | 5 | 14 | 4.2* | 11 | 8.2* | 43*
COC(=O)c1ccc(Oc2nc(Nc3ccc(C)c(C)c3)nc(N(C)C)n2)cc1 | 4 | 68 | 71 | 64 | 95 | 89
CCN(CC)c1ccc2cc(-c3nnc(-c4ccc(Br)cc4)o3)c(=O)oc2c1 | 3 | . | 101 | . | 76 | 93
Cc1nn(Cc2c(Cl)cccc2Cl)c(Cl)c1/C=N/NC(=O)c1cccnc1 | . | 88 | . | 83 | . | .
CCOC(=O)c1[nH]c(COC(=O)c2ccccc2NC(=O)c2ccco2)c(C(=O)OCC)c1C | -2 | 89 | 8.5* | 92 | 82 | 95
O=C(CCl)N(c1ccc(Cl)cc1)c1c[nH]c2ccccc12 | 4 | 1.7* | 1.1* | 1.8* | 3.9* | 2.4*
CC(C)OC(=O)CCCNc1ccc([N+](=O)[O-])cc1[N+](=O)[O-] | . | 97 | . | 86 | . | .
COC(=O)c1sccc1NS(=O)(=O)c1ccc(OC)cc1 | 2 | 34 | 15* | 33 | 70 | 84
Cn1c(=O)n(C)c2cc([N+](=O)[O-])c(N3CCN(S(=O)(=O)c4ccccc4)CC3)cc21 | . | 61 | . | 55 | . | .
NC1=NC(=O)/C(=C/c2cn(Cc3ccccc3)c3ccccc23)S1 | . | 85 | . | 69 | . | .
CC(C)C[C@H](N)c1nnc(S(=O)(=O)Cc2ccc(F)cc2)o1 | 3 | 88 | 5.9* | 91 | 100 | 67
CCOc1ccc(-c2nnn(CC(=O)Nc3cccc(OC)c3)n2)cc1OCC | 13 | 98 | 104 | 105 | 74 | 90
O=C(COC(=O)c1cc([N+](=O)[O-])ccc1NCc1ccccc1)NC1CCCc2ccccc21 (stereo not given) | -2 | 72 | 38* | 70 | 72 | 56
O=C(NCc1ccc2c(c1)OCO2)c1ccc(N2C(=O)C3CCCCC3C2=O)cc1 (stereo not given) | 6 | 101 | 97 | 106 | 94 | 99
COc1ccc(N2C(=O)CC(Sc3nc(C)c4c(n3)CCCC4)C2=O)cc1 (stereo not given) | 0 | 106 | 25* | 100 | 60 | 81
O=C(Nc1cccc2nsnc12)c1ccc(-c2cccc(Cl)c2)o1 | . | 99 | . | 100 | . | .
Cc1cc(C)c2sc(NNC(=O)C3COc4ccccc4O3)nc2c1 (stereo not given) | . | 33 | . | 43 | . | .
Cc1ccccc1NC(=O)CSc1nc2c(c(-c3ccco3)c1C#N)CCCC2 | -5 | 80 | 74 | 91 | 91 | 104
COc1ccc(C(=O)c2coc3ccc(O)c(CN4CCCC4)c23)cc1 | 11 | 73 | 67 | 68 | 86 | 95
Cc1cc2cc(CCNC(=O)c3cccs3)c(=O)[nH]c2cc1C | . | 40 | . | 77 | . | .
CN(C)CCCN1c2ccccc2Sc2ccc(Cl)cc21 | 7 | 1.8*! | 20* | 2.7*! | 50 | 44*
COc1ccc(Cn2c(-c3ccco3)nc3oc4cc(OC)ccc4c(=O)c3c2=O)cc1 | 5 | 45 | 20* | 33 | 73 | 98
Cc1cc(NC2CCCCC2)nc(-c2ccccc2O)n1 | 8 | 86 | 38* | 78 | 74 | 90
